Variants at the floor of the assay were thinned out.
B1: tRNA (parent)
chain: GUUCCGUUGGCGUAAUGGUAACGCGUCUCCCUCCUAAGGAGAAGACUGCGGGUUCGAGUCCCGUACGGAACG

Variants of: B1
Assay: yeast fitness relative to wild type (ratio to wild type); higher = fitter; tRNA-Arg(CCU), competitive growth, 37 C, YPD
Outline: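 Variants of the tRNA-Arg(CCU) gene, chemically synthesised with a 3% per-site mutation rate at 69 sites, were placed at the native genomic locus in Saccharomyces cerevisiae. The pooled strains were competed in YPD at 37°C for 24 hours in six parallel replicates. Gene amplicons from the start population and from each end population were read by 100-nucleotide paired-end sequencing. Darwinian fitness relative to wild type came from changes in genotype frequencies; genotypes needed ≥ 100 starting reads, and estimates < 0.5 were set to 0.5.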

Which yeast fitness does the source give for GUUCCGUUGGCGUAAUGGAAACGCGUCUCCCUCCUAAGGAGAAGACUGCGGGUUCGAGCCACGCACGGAACG here?
The yeast fitness was at most 0.5.

With GUUCCGUUGGCGUAAUGGAAACGCGUCUCCCUCCUAAGGAGAAGACUGCGGGUUCGAGUCCCGUACAGAACG as the variant, how does the yeast fitness read?
The yeast fitness was 0.866.

For GUUCCGUUGGCGUAAUGGAAACGCGUCGCCCUCCUAAGGCGGAGACUGCGGGUUCGAGUCCCGUACGGCACG, which yeast fitness is on record?
The yeast fitness was 0.561.

Which yeast fitness does the source give for GUUCCGUUGGCGUAAUGGAAACGCGUCUCCCUCCUAAGGAGAAGACUCCGGGUUCGAGUCCCGUACGGAACG here?
Its yeast fitness is 0.861.

With GUUCCGUUGGCGUAAUGGAAACGCGUCUCCCUCCUAAGGAGAAGACUGCAGGUUCGCGUCCCGUACGGAACG as the variant, how does the yeast fitness read?
Its yeast fitness is 0.516.

For GUUCCGUUGGCGUAAUGGAAACGCGUCCCCCUCCUAAGCAGAAGACUGCGGGUUCGAGUCCCGUACGGAACG, which yeast fitness is on record?
Its yeast fitness is at most 0.5.

For GUUCCGUUGGCGUAAUGGAAACGCGUCUCCCUCCUAAGGAGAAGAUUGCGGGUUGGAGUCCCGUACGAAACG, which yeast fitness is on record?
Its yeast fitness is at most 0.5.

For GUUCCGUUGGCGUAAUGGAAACGCGUCUCCCUCCUAAGGAGAAGACUACAGGUUCGAGUCCACUACGGAACG, which yeast fitness is on record?
Its yeast fitness is 0.591.

With GUUCCGUUGGCGUAAUGGAAACGCGUCUCCCUCCUAAGGAGAAGACUGCGGGUUCGAGACCAGUACGGAACG as the variant, how does the yeast fitness read?
Its yeast fitness is at most 0.5.

Which yeast fitness does the source give for GUUCCGUUGGCGUAAUGGAAACGCGUCUCCGUCCUUAGGAGAAGACUGCGGGUUCGAGUCCCGUUCGGAACG here?
The yeast fitness was at most 0.5.

Which yeast fitness does the source give for GUUCCGUUGGCGUAAUGGAAACGCGUCUCCCUCCUAAGGAGAAGACUGCAGGUUCGAGUCCCGUACGCAACG here?
Its yeast fitness is at most 0.5.

Which yeast fitness does the source give for GUUCCGUUGGCGUAAUGGAAACGCGUCUGCCUUCUAAGGAGAAGACAGCGAGUUCGAGUCUCGUACGGAACG here?
The yeast fitness was at most 0.5.

Which yeast fitness does the source give for GUUCCGUUGGCGUAAUGGAAACGCGUCUCCCCCCUAAGGAGAAGACUGCGGGUUCGAGUCCCGUACGGAACG here?
Its yeast fitness is 0.848.

For GUUCCGUUGGCGUAAUGGAAACGCGUCUCCCUCCUAAGCAGAAGACUGCGGGUUCGAGUCCCCUACGGAACG, which yeast fitness is on record?
The yeast fitness was at most 0.5.

With GUUCCGUUGGCGUAAUGGAAACGCGUCUCCCUCCUAAGGAGAAGACUCCGGGUUCGAGUCCCGUACCGAACG as the variant, how does the yeast fitness read?
The yeast fitness was at most 0.5.

Which yeast fitness does the source give for GUUCCGUUGGCGUAAUGGAAACGCGUCUCCCUCGUAAGGAGAAGACUGCGGAUUCGAGUCCCGUACGGAACG here?
Its yeast fitness is at most 0.5.

With GUUCCGUUGGCGUAAUGGAAACGCGUCUCCCUCCUAAGGAGAAGACUGCGGAUUCGAGUCCCGUACGGAACG as the variant, how does the yeast fitness read?
Its yeast fitness is 0.679.

With GUUCCGUUGGCGUAAUGGAAACGCGUCUCCCUCCUAAGGAGAAGACUGCGAGUUCGAGUCCCGUACGGAACG as the variant, how does the yeast fitness read?
Its yeast fitness is 0.768.

With GUUCCGUUGGCGUAAUGGAAACGCGUCUCCCUCCUAAGGAGAAGACUGCGCGUUCGAGUCCCGUACGGAACG as the variant, how does the yeast fitness read?
Its yeast fitness is 0.636.

With GUUCCGUUGGCGUAAUGGAAACGCGUCUCCCUCCUAAGGAGAAGACUGCGGGUUCGAGUCCCGUACAGAUCG as the variant, how does the yeast fitness read?
The yeast fitness was 0.691.

For GUUCCGUUGGCGUAAUGGAAACGCGUCUCCCUCCUAAGAAGAAGACUGCGGGUUCGAGUCCCCUACGGAACG, which yeast fitness is on record?
The yeast fitness was at most 0.5.

Which yeast fitness does the source give for GUUCCGUUGGCGUAAUGGAAACGCGUCUCCCUCCUAAGGAGAACACUGCGGGUUCGAGUCCCGUACCGAACG here?
The yeast fitness was 0.639.

With GUUCCGUUGGCGUAAUGGAAACGCGUCUCCCUCCUAAGGAGAACACUGCGGGUUCGAGUCCCGUACGGAACG as the variant, how does the yeast fitness read?
Its yeast fitness is 0.971.

With GUUCCGUUGGCGUAAUGGAAACGCGUCUCCCUCCUAAGGAGAAGACUGCGGGUUGGAGUCCCGUACGGAACG as the variant, how does the yeast fitness read?
Its yeast fitness is 0.559.

Which yeast fitness does the source give for GUUCCGUUGGCGUAAUGGAAACGCGUCUCCCUAUUCAGGAGAAGACUGCGGGUUCGAGUCCCGUACGGAACG here?
Its yeast fitness is at most 0.5.

With GUUCCGUUGGCGUAAUGGAAACGCGACUCCCUCCUAAGGAGAAGACUGCGGGUUCGAGUCCCGAACGGAACG as the variant, how does the yeast fitness read?
The yeast fitness was 0.553.

Which yeast fitness does the source give for GUUCCGUUGGCGUAAUGGAAACGCGUCUCCCUUCUUAGGAGAAGACUGCGGGUUCGAGUCCCGUAUGGAACG here?
Its yeast fitness is at most 0.5.

With GUUCCGUUGGCGUAAUGGAAACGCGUCUCCCUCCUAAGGAGAAGACUGCGGGUUCGAGUCGCGUACAGAACG as the variant, how does the yeast fitness read?
Its yeast fitness is at most 0.5.

With GUUCCGUUGGCGUAAUGGAAACGCGUCUCCGUCCUAAGGAGAAGACUGCGGGUUCGAGUCCCGUACGGAACG as the variant, how does the yeast fitness read?
Its yeast fitness is 1.02.

For GUUCCGUUGGCGUAAUGGAAACGCGUCUCCCUCGUAAGGAGACGACUGCGGGUUCGAGUCCCGUACGGAGCG, which yeast fitness is on record?
The yeast fitness was at most 0.5.

For GUUCCGUUGGCGUAAUGGAAACGCGUCUCCUUCCUAAGGAGCAGACUGCGGGUUCGAGUCCCGUACGGAGCG, which yeast fitness is on record?
Its yeast fitness is 0.912.

With GUUCCGUUGGCGUAAUGGAAACGCGUCUCCCUCCUAAGGAGAAGACUGCGGGCUCGAGUCCCGUACGGAACG as the variant, how does the yeast fitness read?
Its yeast fitness is 0.806.

With GUUCCGUUGGCGUAAUGGAAACGCGUCUCCCUCCUAAGGAGAAGACUGCGGGUUAGAGUCUCGUACGGAACG as the variant, how does the yeast fitness read?
Its yeast fitness is at most 0.5.

For GUUCCGUUGGCGUAAUGGAAACGCGUCUGCCUCCUAAGGAGAAGACUGCGGGUUCGAGUCCCGUACGGCACG, which yeast fitness is on record?
Its yeast fitness is 0.547.

With GUUCCGUUGGCGUAAUGGAAACGCGUCUCCCUCGUAUGGAGAAGACUGGGGGUUCGAGUCCCGUACGGAACG as the variant, how does the yeast fitness read?
Its yeast fitness is at most 0.5.

With GUUCCGUUGGCGUAAUGGAAACGCGUCUCCCUCCUAAGGAGAAGACUGCGGGUUCGAGUCCCGUACGCAACG as the variant, how does the yeast fitness read?
Its yeast fitness is 0.709.

Which yeast fitness does the source give for GUUCCGUUGGCGUAAUGGAAACGCGUCUCCCUCCUAAGGAGAAGACUGCGGGUUCGAGUCCCGUACGUAACG here?
Its yeast fitness is 0.857.

From the RNAGym collection of RNA variant scans (doi:10.1126/science.aae0568)
